The text below walks through data of ChEMBL document CHEMBL2384906, “Biological activity, design, synthesis and structure activity relationship of some novel derivatives of curcumin containing sulfonamides” (Eur J Med Chem, 2013).

One assay concerns Mus musculus. Briefly: Antiinflammatory activity in mouse assessed as inhibition of carrageenan-induced increase in paw volume at 200 mg/kg administered 1 hr prior to carrageenan challenge measured after 3 hrs relative to control. In kind it is functional. In outline: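 Mice were fasted 2 h and placed in groups of five. Controls received saline i.p. Phenylbutazone was given at 100 mg/kg i.p., curcumin at 200 mg/kg i.p., and derivatives at 200 mg/kg. After 1 h, 0.1 mL of 1% carrageenan in saline was injected subplantar into the right hind paw. Paw volume was followed by plethysmometer for 3 h, and % inhibition was calculated as (Vc − Vt)/Vc × 100.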
(Carrageenan injected into the paw causes an acute inflammation.)

Another assay relates to HCT-116. The experiment in a line: Cytotoxicity against human HCT116 cells after 24 hrs by MTT assay. In kind it is functional, cell-based. In outline: (§1)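 The MTT assay seeded 5 × 10⁴ cells per well and grew them 24 h in RPMI 1640 with compound at 2.5–200 µM. Medium without cells was the blank and adriamycin the positive control. MTT was added for 4 h at 37 °C, formazan was solubilised, and absorbance was read at 570 nm. IC50 is the concentration that cuts viability 50% against untreated cells.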
(Tetrazolium assays rely on reduction of a dye to a coloured formazan, in cell work by metabolically active cells.)

For a further assay, the system named is QG-56. Briefly: Cytotoxicity against human QG56 cells after 24 hrs by MTT assay. In kind it is functional, cell-based. In outline:
as §1

The subject of another assay is HeLa. Briefly: Cytotoxicity against human HeLa cells after 24 hrs by MTT assay. The assay is classed as functional, cell-based. In outline: as §1
For the next assay, the system named is HepG2. The experiment in a line: Cytotoxicity against human HepG2 cells after 24 hrs by MTT assay. In kind it is functional, cell-based. In outline: as §1
In assay [1] the test system is Trichoderma viride. The experiment in a line: Antifungal activity against Trichoderma viride MTCC 1107 after 48 hrs. In kind it is functional. The settings on record: MTCC 1107, 48 h.
Assay [2] relates to Trichoderma viride. The experiment in a line: Antifungal activity against Trichoderma viride MTCC 1107 assessed as zone of inhibition at 20 uM after 48 hrs by disc diffusion method. The assay is classed as functional. In outline: (§2)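 Spores from 4-day potato dextrose agar cultures, suspended in sterile water at 1.5 × 10⁵ CFU/mL. 0.2 mL was spread on potato dextrose agar. 5 mm filter-paper discs soaked with test compound were laid on the lawn. Incubation was 48 h at 28 °C, then the inhibition zone was measured in mm. Fluconazole was the positive control and acetone the negative control.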

Assay [3] relates to Trichoderma viride. Briefly: Antifungal activity against Trichoderma viride MTCC 1107 assessed as zone of inhibition at 40 uM after 48 hrs by disc diffusion method. In kind it is functional. The settings on record: for zone of inhibition at 40 µM: MTCC 1107, 48 h, read-out: IZ. In short, it runs like this:
as §2

In assay [4] the test system is Trichoderma viride. Briefly: Antifungal activity against Trichoderma viride MTCC 1107 assessed as zone of inhibition at 80 uM after 48 hrs by disc diffusion method. In kind it is functional. The settings on record: MTCC 1107, 48 h, read-out: IZ. In outline:
as §2

The test system of assay [5] is Curvularia lunata. Briefly: Antifungal activity against Curvularia lunata MTCC 581 after 48 hrs. The settings on record: MTCC 581, 48 h. The assay is classed as functional.
In assay [6] the test system is Curvularia lunata. The experiment in a line: Antifungal activity against Curvularia lunata MTCC 581 assessed as zone of inhibition at 20 uM after 48 hrs by disc diffusion method. The assay is classed as functional. In short, it runs like this: as §2
(In agar diffusion tests the substance spreads into inoculated agar from a disc or well.)

Assay [7] deals with Curvularia lunata. Briefly: Antifungal activity against Curvularia lunata MTCC 581 assessed as zone of inhibition at 40 uM after 48 hrs by disc diffusion method. The assay is classed as functional. The settings on record: for zone of inhibition at 40 µM: MTCC 581, 48 h, read-out: IZ. In short, it runs like this:
as §2

In assay [8] the test system is Aspergillus flavus. Briefly: Antifungal activity against Aspergillus flavus MTCC 1021 after 48 hrs. The assay is classed as functional.
For assay [9], the system named is Curvularia lunata. Briefly: Antifungal activity against Curvularia lunata MTCC 581 assessed as zone of inhibition at 80 uM after 48 hrs by disc diffusion method. In kind it is functional. The settings on record: MTCC 581, 48 h, read-out: IZ. In short, it runs like this: as §2
Assay [10] relates to Aspergillus flavus. The experiment in a line: Antifungal activity against Aspergillus flavus MTCC 1021 assessed as zone of inhibition at 80 uM after 48 hrs by disc diffusion method. The assay is classed as functional. In outline: as §2
Assay [11] has as its system Aspergillus niger. Briefly: Antifungal activity against Aspergillus niger MTCC 1108 after 48 hrs. The assay is classed as functional.
Assay [12] relates to Aspergillus niger. Briefly: Antifungal activity against Aspergillus niger MTCC 1108 assessed as zone of inhibition at 80 uM after 48 hrs by disc diffusion method. In kind it is functional. In short, it runs like this: as §2
The test system of assay [13] is Escherichia coli. The experiment in a line: Antimicrobial activity against Escherichia coli ATCC 35218 after 24 hrs by broth micro serial dilution method. The assay is classed as functional. In short, it runs like this: (§3)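 This was broth microdilution in autoclaved Mueller-Hinton broth. 150 µL of compound per well was serially diluted […], and 50 µL of test organism was added. Plates were incubated 24 h at 37 °C and optical density was read.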

The test system of assay [14] is Escherichia coli. Briefly: Antimicrobial activity against Escherichia coli ATCC 35218 assessed as diameter of inhibition zone at 80 uM after 24 hrs by Kirby -Baur disc diffusion method. In kind it is functional. In outline: (§4)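 Kirby-Bauer disc diffusion was used. Acetone stocks (160 µM) were serially doubled down to 80, 40 and 20 µM. 4 µL of each went onto 5 mm sterile paper discs, which were dried 30 min at 50 °C. Inoculum was 1.5 × 10⁸ CFU/mL diluted to 3 × 10² CFU/mL, and 50 µL was spread on Mueller-Hinton agar. After 24 h at 37 °C the inhibition-zone diameter was measured. Ciprofloxacin served as positive control.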

The subject of assay [15] is Pseudomonas aeruginosa. The experiment in a line: Antimicrobial activity against Pseudomonas aeruginosa ATCC 15499 after 24 hrs by broth micro serial dilution method. The assay is classed as functional. In short, it runs like this: as §3
Assay [16] concerns Pseudomonas aeruginosa. Briefly: Antimicrobial activity against Pseudomonas aeruginosa ATCC 15499 assessed as diameter of inhibition zone at 80 uM after 24 hrs by Kirby -Baur disc diffusion method. In kind it is functional. In short, it runs like this:
as §4

Assay [17] concerns Salmonella typhi. The experiment in a line: Antimicrobial activity against Salmonella typhi ATCC 23564 after 24 hrs by broth micro serial dilution method. The assay is classed as functional.
Assay [18] deals with Salmonella typhi. The experiment in a line: Antimicrobial activity against Salmonella typhi ATCC 23564 assessed as diameter of inhibition zone at 80 uM after 24 hrs by Kirby -Baur disc diffusion method. The settings on record: for diameter of the inhibition zone (DIZ): Salmonella enterica subsp. enterica serovar Typhi. The assay is classed as functional.
The subject of assay [19] is Bacillus cereus. The experiment in a line: Antimicrobial activity against Bacillus cereus MTCC 7350 after 24 hrs by broth micro serial dilution method. The assay is classed as functional. In outline:
as §3

For assay [20], the system named is Bacillus cereus. The experiment in a line: Antimicrobial activity against Bacillus cereus MTCC 7350 assessed as diameter of inhibition zone at 80 uM after 24 hrs by Kirby -Baur disc diffusion method. The assay is classed as functional. In outline:
as §4

The subject of assay [21] is Staphylococcus aureus. Briefly: Antimicrobial activity against Staphylococcus aureus ATCC 11632 after 24 hrs by broth micro serial dilution method. In kind it is functional. In outline: as §3
Assay [22] deals with Staphylococcus aureus. Briefly: Antimicrobial activity against Staphylococcus aureus ATCC 11632 assessed as diameter of inhibition zone at 80 uM after 24 hrs by Kirby -Baur disc diffusion method. In kind it is functional. In outline: as §4
Assay [23] deals with Salmonella typhi. Briefly: Antimicrobial activity against Salmonella typhi ATCC 23564 assessed as diameter of inhibition zone at 20 uM after 24 hrs by Kirby -Baur disc diffusion method. The assay is classed as functional. The settings on record: Salmonella enterica subsp. enterica serovar Typhi.
The subject of assay [24] is Salmonella typhi. The experiment in a line: Antimicrobial activity against Salmonella typhi ATCC 23564 assessed as diameter of inhibition zone at 40 uM after 24 hrs by Kirby -Baur disc diffusion method. In kind it is functional. The settings on record: Salmonella enterica subsp. enterica serovar Typhi.
[25] abbreviates: Salmonella enterica, ATCC 23564, 24 h.

Values after ≈ are worked out from the molar mass of the structure shown. Active and inactive are the calls of the source. The calls are words filed in the database; no cut-off is given here.

Usually inhibition in vivo stands for the relative decrease from the control value, in per cent. As usually defined, the IC50 is the concentration needed to halve the response being measured. By MIC is commonly meant the least concentration at which growth counts as inhibited.

For `COc1cc(/C=C/c2nn(-c3ccccc3)c(/C=C/c3ccc(O)c(OC)c3)c2/N=N/c2ccc(S(N)(=O)=O)cc2)ccc1O`, the inhibition in vivo at 200 mg/kg in the assay with Mus musculus turned out to be 22.5%. Also, the IC50 entry was “Not Active” in the assay on HCT-116, > 100 µM with QG-56, > 100 µM in the assay on HeLa and “Not Active” in the assay on HepG2. The minimum inhibitory concentration (MIC) against Trichoderma viride [1] is 80 µM (≈ 49.9 µg/mL); against Curvularia lunata [5] it was > 80 µM. Also, the “inhibition zone (IZ)” value in the assay on Trichoderma viride [2], in the assay with Curvularia lunata [6], in the assay on Aspergillus flavus [10] and in the assay with Aspergillus niger [12] was “inactive” throughout. The zone of inhibition at 40 µM in the assay with Trichoderma viride [3] and with Curvularia lunata [7] was 10 mm in each case. For the same compound, the zone of inhibition at 80 µM with Trichoderma viride [4] and in the assay with Curvularia lunata [9] was 11 mm throughout. In addition, the MIC entry in the assay with Aspergillus flavus [8], in the assay on Aspergillus niger [11], in the assay with Escherichia coli [13], in the assay with Pseudomonas aeruginosa [15], with Salmonella typhi [17] (Salmonella enterica subsp. enterica serovar Typhi) and with Bacillus cereus [19] was “inactive” throughout. Moreover, the MIC result with Staphylococcus aureus [21] was “inactive”. Further, the “diameter of the inhibition zone (DIZ)” value in the assay with Escherichia coli [14], with Pseudomonas aeruginosa [16], in the assay with Salmonella typhi [18], in the assay with Bacillus cereus [20] and with Staphylococcus aureus [22] was “inactive” throughout.
As to `COc1cc(/C=C/c2noc(/C=C/c3ccc(O)c(OC)c3)c2/N=N/c2ccc(S(N)(=O)=O)cc2)ccc1O`, the inhibition in vivo at 200 mg/kg in the assay on Mus musculus turned out to be 24.1%. The IC50 result in the assay with HCT-116, in the assay with QG-56, in the assay on HeLa and in the assay with HepG2 was “Not Active” throughout. Besides, the MIC against Trichoderma viride [1], against Curvularia lunata [5] and against Salmonella typhi [17] (setting [25]) was > 80 µM in each case. In addition, the “inhibition zone (IZ)” value in the assay with Trichoderma viride [2], in the assay on Trichoderma viride [3], in the assay on Curvularia lunata [6], in the assay with Curvularia lunata [7], in the assay with Aspergillus flavus [10] and with Aspergillus niger [12] was “inactive” throughout. Moreover, the zone of inhibition at 80 µM was 11 mm with Trichoderma viride [4]; 9 mm in the assay with Curvularia lunata [9]; 11 mm in the assay with Salmonella typhi [18] (Salmonella enterica, ATCC 23564, 24 h, read-out: DIZ). The MIC entry in the assay on Aspergillus flavus [8], in the assay on Aspergillus niger [11], in the assay with Escherichia coli [13], with Pseudomonas aeruginosa [15], in the assay on Bacillus cereus [19] and with Staphylococcus aureus [21] was “inactive” in each case. Also, the “diameter of the inhibition zone (DIZ)” value in the assay with Escherichia coli [14], in the assay with Pseudomonas aeruginosa [16], in the assay with Salmonella typhi [23], in the assay with Salmonella typhi [24], in the assay on Bacillus cereus [20] and in the assay on Staphylococcus aureus [22] was “inactive” in each case.
For the compound `OC(Cn1cncn1)(Cn1cncn1)c1ccc(F)cc1F` [FLUCONAZOLE], the MIC with Trichoderma viride [1] was 20 µM (≈ 6.13 µg/mL); in the assay with Curvularia lunata [5], 20 µM (≈ 6.13 µg/mL); in the assay with Aspergillus flavus [8] (MTCC 1021, 48 h), > 80 µM. The zone of inhibition at 20 µM in the assay with Trichoderma viride [2] (MTCC 1107, 48 h, read-out: IZ) worked out at 21 mm; in the assay on Curvularia lunata [6] (MTCC 581, 48 h, read-out: IZ), 24 mm. The zone of inhibition at 40 µM is 24 mm in the assay with Trichoderma viride [3] and 27 mm in the assay with Curvularia lunata [7]. The zone of inhibition at 80 µM was 29 mm in the assay with Trichoderma viride [4] and 28 mm in the assay with Curvularia lunata [9]. Moreover, the “inhibition zone (IZ)” value in the assay with Aspergillus flavus [10] and in the assay on Aspergillus niger [12] was “inactive” in each case. In addition, the MIC entry in the assay with Aspergillus niger [11] is “inactive”.
On to `Cc1cc(C)nc(NS(=O)(=O)c2ccc(N)cc2)n1` [SULFAMETHAZINE], for which the MIC against Escherichia coli [13] (ATCC 35218, 24 h) was > 160 µM; in the assay with Salmonella typhi [17] (setting [25]), > 160 µM. The “diameter of the inhibition zone (DIZ)” value with Escherichia coli [14], in the assay on Pseudomonas aeruginosa [16], with Salmonella typhi [18], with Bacillus cereus [20] and in the assay on Staphylococcus aureus [22] was “inactive” in each case. For the same compound, the MIC result with Pseudomonas aeruginosa [15], in the assay on Bacillus cereus [19] and in the assay on Staphylococcus aureus [21] was “inactive” throughout.
